Results on 7 compounds are retold here after ChEMBL document CHEMBL1806376, “Synthesis and biological properties of macrolactam analogs of the natural product macrolide (-)-A26771B” (2011).

SMILES strings stand for the structures. Values after ≈ are worked out from the molar mass of the structure shown. A value given as a limit tells only on which side of the number the result lay.

What all share (format): functional
In experiment [1] the test system is Escherichia coli. Kind of experiment: Antibacterial activity against Escherichia coli ATCC 25922 by broth microdilution method. In short, it runs like this:
(§1)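 MIC values determined by broth microdilution following the CLSI method.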
(In general: In broth dilution the organism is exposed to a series of concentrations in liquid medium.)

Experiment [2] concerns Enterococcus faecalis. Put plainly: Antibacterial activity against Enterococcus faecalis ATCC 29212 by broth microdilution method. Put shortly:
as §1

For experiment [3], the system named is Haemophilus influenzae. Kind of experiment: Antibacterial activity against Haemophilus influenzae ATCC 31517 by broth microdilution method. In short, it runs like this: as §1
The subject of experiment [4] is Haemophilus influenzae. Put plainly: Antibacterial activity against efflux knock-out Haemophilus influenzae LS2 by broth microdilution method. In short, it runs like this: as §1
The test system of experiment [5] is Pseudomonas aeruginosa. Kind of experiment: Antibacterial activity against Pseudomonas aeruginosa ATCC 27853 by broth dilution method. Put shortly:
as §1

Experiment [6] has as its system Staphylococcus aureus. Put plainly: Antibacterial activity against Staphylococcus aureus ATCC 13709 by broth microdilution method. In short, it runs like this:
as §1

Experiment [7] has as its system Staphylococcus aureus. Put plainly: Antibacterial activity against methicillin-resistant Staphylococcus aureus Sa2 by broth microdilution method. In short, it runs like this:
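Broth microdilution run according to the CLSI method.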

For experiment [8], the system named is Staphylococcus aureus. Put plainly: Antibacterial activity against Staphylococcus aureus ATCC 25923 by broth microdilution method. In short, it runs like this: as §1
Experiment [9] concerns Staphylococcus aureus. Kind of experiment: Antibacterial activity against Staphylococcus aureus ATCC 25923 by broth microdilution method in presence of 10% human serum. Put shortly: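 MIC determined by broth microdilution per the CLSI method, with 10% human serum added to the medium.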
Experiment [10] relates to Staphylococcus aureus. Kind of experiment: Antibacterial activity against Staphylococcus aureus oxford by broth microdilution method. Put shortly:
as §1

Experiment [11] has as its system Streptococcus pneumoniae. Kind of experiment: Antibacterial activity against Streptococcus pneumoniae ATCC 49619 by broth microdilution method. Put shortly: as §1
The test system of experiment [12] is Streptococcus pneumoniae. Kind of experiment: Antibacterial activity against Streptococcus pneumoniae Pen9 IV381-221 by broth microdilution method. In short, it runs like this: as §1
Experiment [13] concerns Enterococcus faecium. Put plainly: Antibacterial activity against Enterococcus faecium 1 by broth microdilution method. Put shortly:
as §1

The mark [14] stands for this setting: Enterococcus faecalis, ATCC 29212, read-out: MIC.
Where [15] appears, read: Haemophilus influenzae, ATCC 31517, read-out: MIC.
Setting [16] is: Haemophilus influenzae, LS2, read-out: MIC.
Where [17] appears, read: Staphylococcus aureus, ATCC 13709, read-out: MIC.
[18] abbreviates: Staphylococcus aureus, Sa2, read-out: MIC.
Where [19] appears, read: Staphylococcus aureus, ATCC 25923, read-out: MIC.
[20] abbreviates: Staphylococcus aureus, oxford, read-out: MIC.
Where [21] appears, read: Streptococcus pneumoniae, ATCC 49619, read-out: MIC.
[22] abbreviates: Streptococcus pneumoniae, Pen9 IV381-221, read-out: MIC.
The mark [23] stands for this setting: Enterococcus faecium, 1, read-out: MIC.

Turning to `C[C@@H]1CCCCCCCCC[C@H](OC(=O)CCC(=O)OC(C)(C)C)C(=O)/C=C/C(=O)O1`, the MIC in [1] is greater than 32 µg/mL; in experiment [2] (setting [14]), 2 µg/mL (≈ 4.56 µM); in experiment [3] (setting [15]) it was greater than 32 µg/mL; in [4] (setting [16]), 8 µg/mL (≈ 18.2 µM); in experiment [5] it was greater than 32 µg/mL; in experiment [6] (setting [17]) it was 2 µg/mL (≈ 4.56 µM). Besides, the MIC in experiment [7] (setting [18]) was 0.5 µg/mL (≈ 1.14 µM); in experiment [8] (setting [19]), 8 µg/mL (≈ 18.2 µM); in experiment [9] (setting [19]), greater than 32 µg/mL; in [10] (setting [20]) it was 2 µg/mL (≈ 4.56 µM); in [11] (setting [21]), 2 µg/mL (≈ 4.56 µM); in experiment [12] (setting [22]), 1 µg/mL (≈ 2.28 µM).

For the compound `C[C@@H]1CCCCCCCCC[C@H](OC(=O)CCC(=O)OC(C)(C)C)C(=O)CC(N2CCN(C)CC2)C(=O)O1` (stereo partly specified), the MIC was greater than 32 µg/mL in experiment [1]; 4 µg/mL (≈ 7.42 µM) in experiment [2] (setting [14]); 4 µg/mL (≈ 7.42 µM) in experiment [13] (setting [23]); greater than 32 µg/mL in [3] (setting [15]); greater than 32 µg/mL in experiment [5]; 2 µg/mL (≈ 3.71 µM) in experiment [6] (setting [17]). Moreover, the MIC is 2 µg/mL (≈ 3.71 µM) in [7] (setting [18]); 4 µg/mL (≈ 7.42 µM) in experiment [8] (setting [19]); greater than 32 µg/mL in experiment [9] (setting [19]); 2 µg/mL (≈ 3.71 µM) in [10] (setting [20]); 4 µg/mL (≈ 7.42 µM) in [11] (setting [21]); 2 µg/mL (≈ 3.71 µM) in [12] (setting [22]).

For `CO[C@H]1CCCCCCCCC[C@@H](C)OC(=O)C(Sc2ccccc2)CC1=O` (stereo partly specified), the MIC in [1] was greater than 64 µg/mL; in [2] (setting [14]) it was greater than 64 µg/mL; in [13] (setting [23]), greater than 64 µg/mL; in [3] (setting [15]) it was greater than 64 µg/mL; in experiment [4] (setting [16]) it was 2 µg/mL (≈ 4.92 µM); in [5], greater than 64 µg/mL. Besides, the MIC in experiment [6] (setting [17]) came out at 1 µg/mL (≈ 2.46 µM); in experiment [7] (setting [18]), 2 µg/mL (≈ 4.92 µM); in experiment [8] (setting [19]), 1 µg/mL (≈ 2.46 µM); in experiment [9] (setting [19]), 16 µg/mL; in experiment [10] (setting [20]) it was 1 µg/mL (≈ 2.46 µM); in experiment [11] (setting [21]), 2 µg/mL (≈ 4.92 µM). For the same compound, the MIC in experiment [12] (setting [22]) came to 1 µg/mL (≈ 2.46 µM).

Regarding `C[C@@H]1CCCCCCCCC[C@H](O)C(=O)CC(SCC(F)(F)F)C(=O)O1` (stereo partly specified), the MIC in experiment [1] was greater than 64 µg/mL; in [2] (setting [14]), 4 µg/mL (≈ 10 µM); in experiment [13] (setting [23]) it was 4 µg/mL (≈ 10 µM); in [3] (setting [15]), 32 µg/mL (≈ 80.3 µM); in [4] (setting [16]), 2 µg/mL (≈ 5.02 µM); in [5], greater than 64 µg/mL. Also, the MIC turned out to be 1 µg/mL (≈ 2.51 µM) in experiment [6] (setting [17]); 1 µg/mL (≈ 2.51 µM) in experiment [7] (setting [18]); 1 µg/mL (≈ 2.51 µM) in experiment [8] (setting [19]); 32 µg/mL in [9] (setting [19]); 1 µg/mL (≈ 2.51 µM) in experiment [10] (setting [20]); 4 µg/mL (≈ 10 µM) in [11] (setting [21]). For the same compound, the MIC in experiment [12] (setting [22]) came out at 4 µg/mL (≈ 10 µM).

Turning to `CO[C@H]1CCCCCCCCC[C@@H](C)OC(=O)C2OC2C1=O` (single isomer, unassigned; diastereomer 1), the MIC in experiment [2] was 64 µg/mL (≈ 205 µM); in [13] (setting [23]), 32 µg/mL (≈ 102 µM); in experiment [3] (setting [15]) it was greater than 64 µg/mL; in experiment [4] (setting [16]) it was greater than 64 µg/mL; in experiment [5] it was greater than 64 µg/mL; in [6] (setting [17]), 32 µg/mL (≈ 102 µM). Moreover, the MIC in [7] (setting [18]) is greater than 64 µg/mL; in experiment [8] (setting [19]) it was 64 µg/mL (≈ 205 µM); in [9] (setting [19]), greater than 64 µg/mL; in experiment [10] (setting [20]), 64 µg/mL (≈ 205 µM); in experiment [11] (setting [21]), 64 µg/mL (≈ 205 µM); in [12] (setting [22]) it was 64 µg/mL (≈ 205 µM).

Regarding `COC1CCCCCCCCC[C@@H](C)NC(=O)/C=C/C1=O` (single isomer, unassigned; diastereomer 2), the MIC is 2 µg/mL (≈ 6.77 µM) in experiment [2] (setting [14]); 0.5 µg/mL (≈ 1.69 µM) in experiment [13] (setting [23]); 2 µg/mL (≈ 6.77 µM) in experiment [3]; 0.25 µg/mL (≈ 0.846 µM) in [4]; 0.5 µg/mL (≈ 1.69 µM) in experiment [6]; 0.5 µg/mL (≈ 1.69 µM) in [7]. For the same compound, the MIC in [8] came out at 1 µg/mL (≈ 3.38 µM); in [9] it was 8 µg/mL; in experiment [10], 0.5 µg/mL (≈ 1.69 µM); in experiment [11] it was 2 µg/mL (≈ 6.77 µM); in [12] it was 8 µg/mL (≈ 27.1 µM).

Regarding `CO[C@H]1CCCCCCCCC[C@@H](C)OC(=O)C2OC2C1=O` (stereo in doubt; 16b), the MIC in experiment [1], in experiment [2] (setting [14]), in [13], in experiment [6], in experiment [8] and in experiment [10] was greater than 64 µg/mL in each case. Also, the MIC in [11] and in experiment [12] was greater than 64 µg/mL throughout.
